Measurements as given in ChEMBL document CHEMBL4041529, “Structure-Guided Design of EED Binders Allosterically Inhibiting the Epigenetic Polycomb Repressive Complex 2 (PRC2) Methyltransferase” (J Med Chem, 2017).

What was measured:
Polycomb protein EED [1] = molecular target: T1, Polycomb protein EED (Homo sapiens, UniProt O75530); assay: Inhibition of human PRC2-EED (76 to 441 residues) expressed in Escherichia coli BL21 (DE3) using histone H3[21 to 44, K27MeO] as substrate and SAM as co-factor measured after 2 hrs by LC-MS/MS method
[2] = Dissociation constant, pKa of the compound by electrophoresis/potentiometric method; type: physicochemical
Polycomb protein EED [3] = molecular target: T1, Polycomb protein EED; assay: Inhibition of EED in human G401 cells assessed as reduction in H3K27 methylation measured after 48 hrs by ELISA method; type: cell-based
Summary of the method: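 G-401 rhabdoid cells at 37 °C, 5% CO2 were seeded, grown 24 h, then given serial dilutions for 48 h against a matched DMSO control. Cells were PBS-washed, lysed in 0.4 N HCl for 30 min at 4 °C and neutralized. Lysate was coated overnight at 4 °C, blocked with TBST/5% BSA, then probed with antibody and ECL. H3K27Me3 was normalized to H3, and IC50 came from a dose-response fit.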

Polycomb protein EED [4] = molecular target: T1, Polycomb protein EED; assay: Binding affinity to human methionine-13Cepsilon-methyl labeled PRC2-EED (76 to 441 residues) expressed in Escherichia coli BL21 (DE3) by 2D NMR method
Summary of the method: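 2D [13C,1H]-HSQC at 600 MHz, 296 K, on 40 μM selectively methionine-13Cε-methyl-labeled EED76–441 in 25 mM d-Tris pH 8, 150 mM NaCl, 2 mM d-DTT, 10% D2O. The protein was titrated with increasing ligand, and KD was derived from the chemical shift perturbations.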

Pfeiffer = assay: Antiproliferative activity against human Pfeiffer cells harboring EZH2 mutant measured after 6 days by CellTiter-Glo assay; type: functional, cell-based; details: for EC50: 144 h
Summary of the method: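 Exponentially growing Pfeiffer B-lymphocyte cells were exposed to compound for 6 days. Growth was read by CellTiter-Glo luminescence. Percent inhibition was taken versus a DMSO control, and IC50 was obtained by curve fitting.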

T1 sequence (O75530 whole entry, the tested form may be a part): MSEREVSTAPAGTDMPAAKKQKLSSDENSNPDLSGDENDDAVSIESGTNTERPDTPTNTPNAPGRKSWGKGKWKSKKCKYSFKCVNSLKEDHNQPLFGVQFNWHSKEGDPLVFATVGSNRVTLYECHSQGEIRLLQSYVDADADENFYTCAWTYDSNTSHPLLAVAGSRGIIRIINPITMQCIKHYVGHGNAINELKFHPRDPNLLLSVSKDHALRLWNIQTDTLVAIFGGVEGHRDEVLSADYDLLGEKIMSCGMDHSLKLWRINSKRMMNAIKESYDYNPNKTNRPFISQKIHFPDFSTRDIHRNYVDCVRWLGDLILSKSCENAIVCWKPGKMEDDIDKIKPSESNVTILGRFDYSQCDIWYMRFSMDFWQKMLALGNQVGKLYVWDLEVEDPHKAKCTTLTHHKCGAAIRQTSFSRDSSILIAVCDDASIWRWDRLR

Row | Structure (SMILES) | IC50 (Polycomb protein EED [1]) | pKa [2] | IC50 (Polycomb protein EED [3]) | other results
1 | CC(C)c1nc(N)n2c1CCC(Cc1ccccc1F)C2 (centres undefined) | 7.9 µM | – | – | –
2 | COc1cccc(CC2CCCN(C(=N)N)C2)c1 (centres undefined) | 43 µM | > 11 | – | –
3 | N=C(N)N1CCCC(Cc2cccc3occc23)C1 (centres undefined) | 2.1 µM | > 11 | 2.5 µM | –
4 | Nc1ncc2n1CC(Cc1cccc3c1OCO3)CC2 (centres undefined) | 1.3 µM | 9.2 | 1 µM | –
5 | c1cc(CC2CCCNC2)c2c(c1)OCO2 (centres undefined) | 35 µM | – | – | –
6 | COc1ccc(F)c(CC2CCc3c(C(C)C)nc(N)n3C2)c1 (centres undefined) | 1.3 µM | – | 2.9 µM | EC50 (Pfeiffer): 4.4 µM
7 | COc1ccc(CC2CCCNC2)cc1 (centres undefined) | > 500 µM | – | – | –
8 | Nc1ncc2n1CC(Cc1cccc3occc13)CC2 (centres undefined) | 2.7 µM | – | 12.4 µM | –
9 | N=C(N)N1CCCC(Cc2cccc3ccoc23)C1 (centres undefined) | 2.8 µM | – | 2.5 µM | –

Second part, led by results:

Row | IC50 (Polycomb protein EED [1]) | pKa [2] | IC50 (Polycomb protein EED [3]) | Structure (SMILES) | other results
10 | 95 µM | – | – | c1cc(CC2CCCNC2)c2occc2c1 (centres undefined) | –
11 | 174 µM | – | – | NC(=O)N1CCCC(Cc2cccc3ccoc23)C1 (centres undefined) | –
12 | 3.9 µM | > 11 | 1.6 µM | N=C(N)N1CCCC(Cc2cccc3c2OCO3)C1 (centres undefined) | –
13 | 95 µM | 9.9 | – | COc1cccc(CC2CCCNC2)c1 (centres undefined) | Kd (Polycomb protein EED [4]): 32 µM
14 | 0.43 µM | – | 2 µM | CC(C)c1nc(N)n2c1CCC(Cc1cccc3c1OCO3)C2 (centres undefined) | Activity (Pfeiffer): Dose-dependent effect; EC50 (Pfeiffer): 3.4 µM
15 | 40 µM | 9.8 | – | c1cc(CC2CCCNC2)c2ccoc2c1 (centres undefined) | –
16 | 119 µM | – | – | COc1cc(CC2CCCNC2)ccc1F (centres undefined) | –
17 | > 500 µM | – | – | c1ccc(CC2CCCNC2)cc1 (centres undefined) | –
